High-throughput results deposited in PubChem BioAssay by The Scripps Research Institute Molecular Screening Center.
CHRM1 agonist = agonists of human M1 muscarinic receptor. P11229. 360,000 compounds, 0.33% hits. CHO-K1 hM1, Fluo-8 calcium fluorescence, agonist mode; 0% DMSO, 100% acetylcholine EC100. AID 588814. activation, % at 3 µM;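 active means activation above the run's mean compound activation plus 3 SD, cut at about 16% in these data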;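 further: peak over basal fluorescence ratio within a 140 s kinetic read after compound addition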
M5 ag = agonists of human muscarinic M5 receptor (CHRM5) | P08912 | CHO-K1 hM5 cells, Fluo-8 calcium fluorescence; 0% DMSO wells, 100% maximal acetylcholine response | activation, % at 3 µM | 360,000 compounds, 0.19% hits;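 active means activation above the run's mean over test compounds plus 3 SD, cut at about 23% in these data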;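 further: signal is peak over basal fluorescence ratio across the kinetic read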
Target sequence (P08912 whole entry, looked up): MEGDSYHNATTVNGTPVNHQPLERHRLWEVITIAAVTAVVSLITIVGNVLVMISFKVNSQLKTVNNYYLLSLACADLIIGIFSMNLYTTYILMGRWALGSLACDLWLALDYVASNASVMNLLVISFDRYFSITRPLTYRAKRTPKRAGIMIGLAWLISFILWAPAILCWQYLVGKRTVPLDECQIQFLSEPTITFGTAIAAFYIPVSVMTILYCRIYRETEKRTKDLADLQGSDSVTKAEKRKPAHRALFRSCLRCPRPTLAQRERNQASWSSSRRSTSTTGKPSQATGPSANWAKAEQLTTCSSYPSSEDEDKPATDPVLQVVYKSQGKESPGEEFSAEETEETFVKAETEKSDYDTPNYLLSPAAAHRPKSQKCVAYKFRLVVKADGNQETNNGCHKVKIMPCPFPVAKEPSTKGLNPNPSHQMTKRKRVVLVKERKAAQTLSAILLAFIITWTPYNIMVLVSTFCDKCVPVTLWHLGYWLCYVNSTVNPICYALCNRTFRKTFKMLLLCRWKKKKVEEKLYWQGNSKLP
CHRM5 PAM = positive allosteric modulators of human muscarinic M5 receptor | P08912 | CHO-K1 hM5, Fluo-8 calcium, ACh EC20 PAM; 0% = ACh EC20, 100% = ACh EC100 | activation, % at 3 µM | 360,000 compounds, 0.3% hits | AID 624038;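 active means activation above the run cutoff, the mean activation of all test compounds plus 3 SD, cut at about 18% in these data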
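System – CHO-K1 hM5 cells · Compound – 3 µM, single dose · Incubation – compound preincubation 140 s before EC20 acetylcholine addition · Technique – Fluo-8 calcium fluorescence · Measure – Max/basal fluorescence ratio as % of EC20–EC100 ACh window · Benchmarks – low control EC20 acetylcholine (0%), high control EC100 acetylcholine (100%) · Replication – singlicate, one well per test compound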
CHRM5 antagonist = CHRM5 antagonism in calcium assay | CHO-hM5 cells, Fluo-8 calcium fluorescence, ACh EC80 | inhibition, % at 3 µM | 360,000 compounds, 0.59% hits | AID 624040;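 active means inhibition above a per-plate cutoff, the mean of that plate's test compounds plus 3 SD, cut at about 27% in these data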
CHRM1 antagonist = blocks human M1 muscarinic receptor. inhibition, % at 3 µM. AID 588852. CHO-K1 hM1, Fluo-8 calcium fluorescence, ACh EC80 antagonist. 360,000 compounds, 1.3% hits. P11229;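 active means percent inhibition above its own plate's cutoff, namely the mean of that plate's compound wells plus 3 SD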;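 further: peak over basal fluorescence ratio during 140 s after agonist addition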
M1 PAM = potentiates human M1 receptor response to acetylcholine. P11229. CHO-K1 hM1, Fluo-8 calcium fluorescence, ACh EC20; 0% = ACh EC20, 100% = maximal ACh. activation, % at 3 µM. 360,000 compounds, 0.088% hits; in the data active means activation above about 19%, passing the limit was not always enough
Numbers stand for hits; - = inactive; . = no result shown. Shown are actives, neighbours in structure and some others; about 2.1% of the full set was active somewhere.

SMILES | CHRM1 agonist | M5 ag | CHRM5 PAM | CHRM5 antagonist | CHRM1 antagonist | M1 PAM
CCc1nc2ccc(C(=O)N3CCN(C)CC3)cn2c1N(C)CCCc1ccccc1 | - | - | - | - | 32.9 | -
CN(CCCCCCCCC(=O)/C=N/O)Cc1ccccc1 | - | - | - | - | 69 | -
CCOC(=O)NN1C(=O)c2ccccc2NC1C (configuration not stated) | - | - | - | - | - | -
Cc1ccccc1CNC(=O)c1ccccc1NS(C)(=O)=O | - | - | 19 | - | - | -
CC(C)Cn1c(N)c(C(=O)COC(=O)/C=C/c2ccccc2)c(=O)n(C)c1=O | - | - | - | - | 30 | -
CC1OC2CC(=O)OC2C2=C1C(=O)c1c(O)cccc1C2=O (configuration not stated) | 16.3 | - | - | 45.4 | 50.3 | -
CC(=O)N1CCN(c2ccc(NC(=O)c3ccc([N+](=O)[O-])cc3)cc2)CC1 | - | - | - | - | - | -
CNc1ccccc(-c2ccc3ccccc3n2)c1=O | - | - | - | - | - | -
Cc1nc(OCc2ccccc2)c2ccccc2n1 | - | - | - | - | - | -
COc1ccc(NC(=O)C2(N(C(=O)Cn3nnnc3N)c3ccc(OC)cc3)CCCCC2)cc1 | - | - | - | - | - | -
c1ccc(CNc2nc(NCCc3ccncc3)c3sccc3n2)cc1 | 99 | 96 | - | 99 | 91 | -
CCOc1ccc(Br)cc1/C(C)=N\NC1=NCCN1 | - | - | - | 32 | 63 | -
COc1ccc(C(O)(CCN2CCCCC2)C2CCCCC2)cc1 (configuration not stated) | - | - | - | 64.4 | 101.2 | -
O=C(Nc1ccc(OC(F)F)cc1)Nc1cccc(C(F)(F)F)c1 | - | - | - | 37 | 24 | -
CC1=CC2(O)OCCN(CCO)C2=CC1=O (configuration not stated) | - | - | - | 28 | - | -
Cc1ccc(C)c(-c2cc(C(=O)NNC(=S)NCC(C)C)c3ccccc3n2)c1 | - | - | - | - | - | -
O=C(Nc1cccc(Cl)c1)ON=C1c2ccccc2-c2ccccc21 | - | - | - | - | 29 | -
COc1ccc(CCNC(=O)C2CCCN(c3nn4c(=O)cc(C)nc4s3)C2)cc1OC (configuration not stated) | - | - | - | - | - | -
O=C(NCCCN1CCOCC1)c1ccc2c(c1)N(Cc1c(F)cccc1Cl)C(=O)CS2 | - | - | - | - | 100 | -
CC(C)N1CCCC(C)(C(=O)Nc2cccc(Oc3ccccc3)c2)C1 (configuration not stated) | - | - | - | - | 36 | -
C=CCSc1nc2sc3c(c2c(=O)n1-c1ccccc1)CCN(C)C3 | - | - | - | - | 36.9 | -
COc1cc(C(=O)N2CCC(NC(=O)C(Cc3ccc(C)cc3)NC(C)=O)CC2)cc(OC)c1OC (configuration not stated) | - | - | - | - | - | -
COc1ccc(C)cc1N(CC(=O)Nc1cccnc1)S(=O)(=O)c1ccccc1 | - | - | - | 29 | - | -
COc1ccc(-c2cc(C(=O)Nc3cccc(S(=O)(=O)NCc4ccco4)c3)c3ccccc3n2)cc1OC | - | - | - | - | 40.6 | -
COc1ccc2[nH]cc(CCNC(=O)COc3cc(C)cc4oc(=O)cc(C)c34)c2c1 | - | - | - | - | 31 | -
SMILES | CHRM1 agonist | M5 ag | CHRM5 PAM | CHRM5 antagonist | CHRM1 antagonist | M1 PAM
COc1ccccc1C(=O)Nc1nc(-c2ccc(S(=O)(=O)N3CCOCC3)cc2)cs1 | - | - | - | 29.9 | 56.8 | -
CC(OC(=O)Cc1n[nH]c(=O)c2ccccc12)C(=O)Nc1ccc(Cl)cn1 (configuration not stated) | - | - | 19 | - | - | -
CC(O)(c1cccnc1)c1nc(-c2cccc(C(F)(F)F)c2)cs1 (configuration not stated) | - | - | - | - | - | -
COc1ccc(CN2CCN(C(=O)CCC(=O)Nc3nnc(C4CCCCC4)s3)CC2)cc1F | - | - | - | - | 34 | -
CC(=O)Nc1ccccc1C(=O)C(=O)O | - | - | - | - | - | -
O=C(Nc1ccc(S(=O)(=O)N2CCCC2)cc1)C1CCN(S(=O)(=O)c2ccc(F)cc2)CC1 | 17 | - | - | - | - | -
CCCn1c(NC(=O)CN2C(=O)NC3(CCCC3)C2=O)nc2ccccc21 | - | - | - | - | - | -
CC1CCCN1CC#CC(O)(c1ccccc1)c1ccccc1 (configuration not stated) | - | - | - | 99 | 100 | -
N#Cc1cnn(-c2ccccc2)c1NC(=O)CN1CCOCC1 | - | - | - | - | - | -
O=C(CN1CCN(c2ccccc2)CC1)N1N=CCC1c1ccccc1 (configuration not stated) | - | - | - | - | - | -
Brc1ccc2ncnc(Nc3cccc4ccccc34)c2c1 | - | - | - | - | - | -
CCNC(=O)N(C)c1c(CC)nc2ccc(C(=O)Nc3cccc(OCC(=O)N(C)C)c3)cn12 | - | - | - | - | 32 | -
CCOC(=O)Cn1nnc(-c2cc(OC)c(OC)c(OC)c2)n1 | - | - | - | - | - | -
Cc1oc(S(=O)(=O)N2CCCCC2)cc1NC(=O)Nc1ccc(Cl)cc1 | - | - | - | 31.7 | - | -
CC1CN(CCCSc2ccc(Cl)cc2)CC(C)O1 (configuration not stated) | - | - | - | - | - | -
COc1ccc(Cl)cc1Cn1c(C)c(C(=O)NCc2cccc([N+](=O)[O-])c2)sc1=O | - | - | - | - | 80 | -
COc1ccc(-c2cc(C(=O)N(C)Cc3ccccc3F)c3ccccc3n2)cc1OC | - | - | - | - | 40.1 | -
Cc1cc(C)cc(CC(=O)N2CCC2(C)C(=O)NS(=O)(=O)c2ccc(Cl)s2)c1 (configuration not stated) | - | - | - | - | - | -
Nc1nc(N)nc(-c2cc(O)ccc2O)n1 | - | - | - | - | - | -
CC(=O)N1CCC(C(=O)N2c3ccccc3N=C(c3ccc(C(F)(F)F)cc3)C2C(=O)NC2CCCC2)CC1 (configuration not stated) | . | - | - | - | . | .
CN1CCN(CC#CCn2c3ccccc3c3ccccc32)CC1 | - | - | - | - | 36 | -
